Results from ChEMBL document CHEMBL2010714, “Radical-regulating and antiviral properties of ascorbic acid and its derivatives” (Bioorg Med Chem Lett, 2012).

Columns and labels:
[1] = Cytotoxicity against human RD cells assessed maximun non-toxic concentration; format: cell-based
Procedure, shortened: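 Maximum non-toxic concentration determined in uninfected human RD cell culture after 72 h incubation with compound.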

Human alphaherpesvirus 1 = assay: Antiviral activity against Herpes simplex virus type 1 infected in human RD cells assessed as inhibition of virus-induced cytopathic effect; format: functional, organism-based; settings: Human alphaherpesvirus 1, RD
Procedure, shortened: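 Human RD cells infected with HSV-1. Cytopathic-effect method. Activity criterion: reduction in virus titer with test compound versus untreated infected control. EC50 and EC90 taken as concentrations suppressing virus replication by 50% and 90%. Maximum non-toxic concentration determined separately in uninfected cultures after 72 h incubation.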

[2] = Selectivity ratio of MNTD for human RD cells to EC50 for HSV1; format: ADME, cell-based
Procedure, shortened: (§1)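 HSV-1-infected human RD cells were assessed by cytopathic effect. Virus titer reduction relative to untreated control gave concentrations suppressing replication by 50% and 90% (EC50, EC90). Maximum non-toxic concentration was found in uninfected RD cells after 72 h. The ratio divides MNTC by EC50 or EC90.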

[3] = Selectivity ratio of MNTD for human RD cells to EC90 for HSV1; format: ADME, cell-based; procedure, shortened: as §1

| SMILES | MNTC [1] | EC50 (Human alphaherpesvirus 1) | EC90 (Human alphaherpesvirus 1) | selectivity ratio [2] | selectivity ratio [3] |
| --- | --- | --- | --- | --- | --- |
| O=C1O[C@H]([C@@H](O)CO)C(O)=C1O[C@H]1O[C@H](CO)[C@@H](O)[C@H](O)[C@H]1O | 1.18 mM | 16.3 µM | 26.9 µM | 72.7 | 43.9 |
| CCCCCCCCCCCCCCCC(=O)OC[C@H](O)[C@H]1OC(=O)C(O[C@H]2O[C@H](CO)[C@@H](O)[C@H](O)[C@H]2O)=C1O | 0.0868 mM | 4.5 µM | 6.2 µM | 19.2 | 13.9 |
| COC1=C(OC)[C@@H]([C@@H]2COC(C)(C)O2)OC1=O | 1.64 mM | > 1640 µM | – | < 1 | – |
| COC1=C(OC)[C@@H]([C@@H](O)CO)OC1=O | 1.96 mM | 1810 µM | 3280 µM | 1.1 | 0.6 |
| O=C1O[C@H]([C@@H](O)CO)C(O)=C1O [ASCORBIC ACID] | 2.27 mM | > 2270 µM | – | < 1 | – |
| CCCCCCCCCCCCCCCC(=O)OC[C@H](O)[C@H]1OC(=O)C(O)=C1O [ASCORBYL PALMITATE] | 0.24 mM | > 240 µM | – | < 1 | – |
